Experimental data from ChEMBL document CHEMBL4602646, “Design, synthesis and discovery of andrographolide derivatives against Zika virus infection” (Eur J Med Chem, 2020).
pEC50: −log10 of the molar value.

What was measured:
Zika virus = assay: Antiviral activity against Zika virus PRVABC-59 infected in human SNB19 cells assessed as reduction in viral titer incubated for 24 hrs by viral titer assay; assay type: functional, organism-based, SNB-19; conditions: for EC50: snb-19; for pEC50: Zika virus, PRVABC-59, SNB-19, 24 h, read-out: EC50
Outline: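 SNB-19 glioblastoma cells seeded 1 day ahead and pretreated 1 h with graded compound concentrations (final DMSO 0.1%). Infected with C6/36-derived PRVABC59 at MOI 1; supernatants taken 24 h post-infection. Virus titred by focus-forming unit assay on confluent Vero monolayers: 2 h inoculation, methylcellulose overlay for 48 h, PFA fixation, 4G2 antibody then HRP secondary, DAB–nickel, foci counted. Niclosamide reference included each run.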

[1] = (§1) Cytotoxicity against human SNB19 cells assessed as reduction in cell viability incubated for 24 hrs by MTT assay; assay type: cell-based, SNB-19; conditions: SNB19 cells
Outline: (§2)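 MTT viability readout. Cells plated at 1.0 ×10⁴ per well overnight, then exposed to compounds, with 0.1% DMSO vehicle as control: SNB-19 for 24 h, Vero for 48 h. MTT at 0.5 mg/mL final, 4 h at 37 °C; formazan dissolved in DMSO, absorbance at 570 nm. CC₅₀ from % viability versus control; each concentration repeated 3 times independently.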

[2] = (§3) Cytotoxicity against African green monkey Vero cells assessed as reduction in cell viability incubated for 48 hrs by MTT assay; assay type: cell-based; conditions: chlorocebus sabaeus, Vero cells; outline: as §2
SNB-19 = assay: as §1; assay type: cell-based; conditions: snb-19, 24 h; outline: as §2
[3] = Selectivity index, ratio of CC50 for human SNB19 cells to EC50 for Zika virus PRVABC-59; assay type: toxicity; conditions: read-out: Ratio CC50/EC50
Outline: (§4)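 Selectivity index taken as CC₅₀ over EC₅₀. CC₅₀ comes from MTT in Vero (48 h) or SNB-19 (24 h) cells. EC₅₀ comes from the ZIKV PRVABC59 titer-reduction assay in SNB-19 cells (MOI 1, 24 h, focus-forming units on Vero).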

Vero = assay: as §3; assay type: cell-based; conditions: chlorocebus sabaeus, vero, 48 h; outline: as §2
[4] = Selectivity index, ratio of CC50 for African green monkey Vero cells to EC50 for Zika virus PRVABC-59; assay type: toxicity; conditions: read-out: Ratio CC50/EC50; outline: as §4

| Structure (SMILES) | EC50 (Zika virus) | CC50 at 24 h [1] [µM] | CC50 at 48 h [2] [µM] | pEC50 (Zika virus) | CC50 (SNB-19) [µM] | selectivity ratio [3] | CC50 (Vero) [µM] | selectivity ratio [4] |
| --- | --- | --- | --- | --- | --- | --- | --- | --- |
| C=C1CC[C@H]2[C@@](C)(CCC(=O)[C@@]2(C)COC(C)=O)[C@@H]1C/C=C1/C(=O)OC[C@@H]1Oc1cccc2cccnc12 | Not Active | 21.9 | 12.8 |  |  |  |  |  |
| C=C1CC[C@@H]2[C@](C)(CO)[C@H](O)CC[C@@]2(C)[C@@H]1C/C=C1/C(=O)OC[C@@H]1Oc1c(Cl)cc(Cl)c2cccnc12 |  |  |  | 4.88 | > 100 | > 7.5 | > 100 | > 7.5 |
| C=C1CC[C@@H]2[C@]3(C)COC(C)(C)O[C@@H]3CC[C@@]2(C)[C@@H]1C/C=C1/C(=O)OC[C@H]1Oc1c(Cl)cc(Cl)c2cccnc12 | Not Active | 63.5 | 58.6 |  |  |  |  |  |
| C=C1CC[C@@H]2[C@](C)(COC(C)=O)[C@H](O)CC[C@@]2(C)[C@@H]1C/C=C1/C(=O)OC[C@@H]1Oc1c(Cl)cc(Cl)c2cccnc12 | Not Active | 39.3 | 51.9 |  |  |  |  |  |
| C=C1CC[C@@H]2[C@](C)(CO)[C@H](O)CC[C@@]2(C)[C@@H]1C/C=C1/C(=O)OC[C@H]1Oc1cccc2ccc(C)nc12 | Not Active | > 100 | 61.4 |  |  |  |  |  |
| C=C1CC[C@@H]2[C@](C)(CO)[C@H](O)CC[C@@]2(C)[C@@H]1C/C=C1/C(=O)OC[C@@H]1Oc1cccc2ccc(C)nc12 |  |  |  | 4.59 | > 100 | > 3.9 | 99.8 | 3.9 |
| C=C1CC[C@@H]2[C@]3(C)COC(C)(C)O[C@@H]3CC[C@@]2(C)[C@@H]1C/C=C1/C(=O)OC[C@@H]1Oc1cccc2cccnc12 |  |  |  | 4.59 | 21.1 | 0.82 | 22 | 0.85 |
| C=C1CC[C@@H]2[C@]3(C)COC(C)(C)O[C@@H]3CC[C@@]2(C)[C@@H]1C/C=C1/C(=O)OC[C@H]1Oc1cccc2ccc(C)nc12 |  |  |  | 4.78 | 66.5 | 4 | 65.3 | 3.9 |
| C=C1CC[C@@H]2[C@](C)(COC(C)=O)[C@H](O)CC[C@@]2(C)[C@@H]1C/C=C1/C(=O)OC[C@H]1Oc1c(Cl)cc(Cl)c2cccnc12 |  |  |  | 5.35 | 88.7 | 19.7 | 85 | 18.9 |
| C=C1CC[C@H]2[C@@](C)(CCC(=O)[C@@]2(C)COC(C)=O)[C@@H]1C/C=C1/C(=O)OC[C@@H]1Oc1cccc2ccc(C)nc12 | Not Active | 51.7 | 46.7 |  |  |  |  |  |
| C=C1CC[C@@H]2[C@]3(C)COC(C)(C)O[C@@H]3CC[C@@]2(C)[C@@H]1C/C=C1/C(=O)OC[C@@H]1Oc1c(Cl)cc(Cl)c2cccnc12 | Not Active | 39.3 | 55.9 |  |  |  |  |  |
| C=C1CC[C@@H]2[C@](C)(CO)[C@H](O)CC[C@@]2(C)[C@@H]1C/C=C1/C(=O)OC[C@H]1Oc1c(Cl)cc(Cl)c2cccnc12 |  |  |  | 5.11 | 85.2 | 10.9 |  | 7.5 |
| C=C1CC[C@@H]2[C@]3(C)COC(C)(C)O[C@@H]3CC[C@@]2(C)[C@@H]1C/C=C1/C(=O)OC[C@H]1Oc1cccnc1[N+](=O)[O-] | Not Active | 46.5 | 26.2 |  |  |  |  |  |
| C=C1CC[C@H]2[C@@](C)(CCC(=O)[C@@]2(C)COC(C)=O)[C@@H]1C/C=C1/C(=O)OC[C@@H]1Oc1c(Cl)cc(Cl)c2cccnc12 |  |  |  | 4.61 | 72 | 2.9 | 57.4 | 2.3 |
| C=C1CC[C@@H]2[C@](C)(COC(C)=O)[C@H](O)CC[C@@]2(C)[C@@H]1C/C=C1/C(=O)OC[C@H]1Oc1cccc2ccc(C)nc12 | Not Active | > 100 | 50.6 |  |  |  |  |  |
| C=C1CC[C@@H]2[C@](C)(COC(C)=O)[C@H](O)CC[C@@]2(C)[C@@H]1C/C=C1/C(=O)OC[C@@H]1Oc1cccc2ccc(C)nc12 | Not Active | 65.9 | 46.5 |  |  |  |  |  |
| C=C1CC[C@@H]2[C@](C)(COC(C)=O)[C@H](O)CC[C@@]2(C)[C@@H]1C/C=C1/C(=O)OC[C@@H]1Oc1cccc2cccnc12 | Not Active | 49.5 | 27.5 |  |  |  |  |  |
| C=C1CC[C@@H]2[C@](C)(CO)[C@H](O)CC[C@@]2(C)[C@@H]1C/C=C1/C(=O)OC[C@H]1Oc1ccnc2ccccc12 |  |  | 22.8 | 4.96 | 60.1 | 5.5 |  | 2.1 |
| C=C1CC[C@@H]2[C@](C)(CO)[C@H](O)CC[C@@]2(C)[C@@H]1C/C=C1/C(=O)OC[C@@H]1Oc1ccnc2ccccc12 | Not Active | 61.2 | 20.7 |  |  |  |  |  |
| C=C1CC[C@@H]2[C@](C)(CO)[C@H](O)CC[C@@]2(C)[C@@H]1C/C=C1/C(=O)OC[C@@H]1Oc1cccc2cccnc12 |  |  | 20.8 | 5.89 | 22.7 | 17.5 |  | 16.1 |
| C=C1CC[C@@H]2[C@]3(C)COC(C)(C)O[C@@H]3CC[C@@]2(C)[C@@H]1C/C=C1/C(=O)OC[C@@H]1Oc1cccc2ccc(C)nc12 |  |  |  | 5.07 | 78.4 | 9.2 | 55.9 | 6.6 |
| C=C1CC[C@H]2[C@@](C)(CCC(=O)[C@@]2(C)COC(C)=O)[C@@H]1C/C=C1/C(=O)OC[C@H]1Oc1cccc2ccc(C)nc12 | Not Active | > 100 | 72.4 |  |  |  |  |  |
| C=C1CC[C@@H]2[C@](C)(CO)[C@H](O)CC[C@@]2(C)[C@@H]1C/C=C1/C(=O)OC[C@H]1Oc1cccnc1[N+](=O)[O-] |  |  |  | 4.90 | 67.7 | 5.4 | 37.7 | 3 |
| C=C1CC[C@H]2[C@@](C)(CCC(=O)[C@@]2(C)COC(C)=O)[C@@H]1C/C=C1/C(=O)OC[C@H]1Oc1c(Cl)cc(Cl)c2cccnc12 | Not Active | > 100 | 64.7 |  |  |  |  |  |
